KCNK9 inh – inhibitors of human KCNK9 two-pore domain potassium channel; Q9NPC2; hit rate 1.2% among 310,000; HEK293 KCNK9, FluxOR thallium flux fluorescence; stronger effect = lower value; B-score at 10 µM;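 active = ratio B-score over 3 SD below the library mean, with starting fluorescence within 5 SD of its mean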;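 note: negative B-score means less thallium flux so channel inhibition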
KCNK3 inh – human KCNK3 channel inhibition, primary screen; AID 602410; B-score at 10 µM; hit rate 0.84% among 340,000; O14649; CHO-KCNK3 thallium flux, FluxOR fluorescence; stronger effect = lower value;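 active = B-score under library mean minus 4 SD, starting fluorescence ratio at most library mean plus 5 SD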;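 note: more negative B-score means stronger inhibition of thallium flux through KCNK3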
Target sequence (O14649 whole entry, looked up): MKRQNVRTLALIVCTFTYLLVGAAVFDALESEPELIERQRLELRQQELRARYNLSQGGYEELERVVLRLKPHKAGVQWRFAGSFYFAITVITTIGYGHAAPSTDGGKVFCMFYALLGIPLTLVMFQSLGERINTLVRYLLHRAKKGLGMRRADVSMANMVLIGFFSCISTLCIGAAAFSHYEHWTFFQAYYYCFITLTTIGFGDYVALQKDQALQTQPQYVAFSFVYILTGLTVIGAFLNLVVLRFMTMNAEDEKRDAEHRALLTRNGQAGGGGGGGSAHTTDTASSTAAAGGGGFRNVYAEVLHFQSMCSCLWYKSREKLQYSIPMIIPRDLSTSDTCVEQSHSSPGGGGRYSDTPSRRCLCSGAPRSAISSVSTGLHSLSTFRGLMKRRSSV
hERG protect – shields human hERG channel from block by proarrhythmic agents; Q12809; CHO-hERG, FluxOR thallium flux, dofetilide IC70 present; activation (rescue from dofetilide block), less the hit threshold, % at 10 µM; hit rate 0.51% among 310,000; AID 1511;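 active = activation above the mean of controls blocked by dofetilide plus 5 SD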;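 note: thallium influx through hERG after potassium depolarization seen as dye fluorescence rise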
KCNQ1 pot – human KCNQ1 channel potentiation or activation | P51787 | CHO-K1 KCNQ1, thallium flux FluxOR fluorescence; stronger effect = higher value | B-score at 10 µM | hit rate 0.35% among 310,000;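 active = fluorescence ratio B-score, a plate-corrected score, at least three library SD, with initial intensity B-score within 5 SD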
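Assay system: CHO-K1 cells stably expressing KCNQ1. Medium: assay buffer for compound exposure, DMSO matched across wells. Timing: 37 °C overnight plating, 90-min dark dye load, 20-min compound pretreatment. Signal: kinetic FluxOR fluorescence, 10 s baseline plus 110 s post-stimulus.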
KCNQ1 block – blocks the human KCNQ1 potassium channel. P51787. CHO-K1 KCNQ1, FluxOR thallium flux fluorescence; stronger effect = higher value. B-score at 10 µM. hit rate 1.3% among 310,000;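 active = compounds whose thallium flux B-score, printed positive for inhibition, exceeds three library SD while starting fluorescence stays within three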;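 note: channel opened by potassium depolarization with thallium stimulus after 20 min compound exposure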
Kir21 block – inhibitors of mouse Kir2.1 inward-rectifier potassium channel; P35561; HEK293-Kir2.1, FluxOR thallium flux fluorescence; stronger effect = lower value; B-score at 10 µM; hit rate 0.85% among 310,000;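 active = fluorescence ratio B-score at or below minus 3 SD of library scores, with starting-brightness B-score within 2 SD, cut at about -4.2 in these data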;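 note: channel flux triggered by added potassium and thallium sulfate stimulus; B-score of peak minus minimum fluorescence over baseline after thallium stimulus; more negative B-score means stronger Kir2.1 block with less thallium influx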
Active calls of the source: *; i = inactive; x = not tested or not shown; ! = not confirmed by another sample. An excerpt weighted towards active compounds, which were near 3.8% of everything screened.

SMILES	KCNK9 inh	KCNK3 inh	hERG protect	KCNQ1 pot	KCNQ1 block	Kir21 block
COc1ccccc1N1CCN(C2CCCN(C(=O)CCc3c(C)noc3C)C2)CC1 (stereo unspecified)	i	i	-9.7	i	i	-0.02
Cn1ncc2c(O/N=C(\N)c3ccc(C(C)(C)C)cc3)ncnc21	i	i	-3.9	10*	i	-0.04
O=C(Nc1cccc(Cl)c1)N(CCN1CCOCC1)Cc1ccccc1F	i	i	-18.9	i	i	0.23
Cc1cccc(Nc2nc(N)c([N+](=O)[O-])c(NCc3ccccc3)n2)c1	i	i	-8.5	i	7*	-2.24
Cc1ccc(NC(=S)NCCc2c[nH]c3ccccc23)c(C)c1	i	i	-9.2	i	i	-7.3*
Cc1cccc(C)c1Nc1nnc(SCc2cc([N+](=O)[O-])cc3c2OCOC3)s1	-6.71*	i	-15.4	i	i	-2.82
CCOC(=O)C1=NN(C(=O)c2ccco2)C2(CC2)C1	i	i	-1.7	i	i	-0.11
Cn1c(CNC(=O)c2ccccc2F)nnc1SCc1ccc(Cl)cc1	i	i	8.0*	i	i	-1.95
O=C(NC[C@@H]1CCCO1)c1cccc2c1C(=O)c1ccc(Cl)cc1S2(=O)=O	x	i	x	x	x	x
CCn1c(=O)c(-[n+]2ccccc2)c(O)c2ccccc21	i	i	8.3*	i	i	1.46
C=CCc1ccc(OCCCCN2CC(C)OC(C)C2)c(OC)c1 (stereo unspecified)	i	i	4.9*	i	i	-0.78
Cc1cc(NS(=O)(=O)c2ccc(NC(=O)c3cc4c(=O)n5ccccc5nc4s3)cc2)nc(C)n1	i	i	-11.0	i	i	0.99
COc1cccc(N2CCN(c3ncnc4c3[nH]c3ccc(F)cc34)CC2C)c1 (stereo unspecified)	i	-13.3*	-37.5	i	13*	-0.76
CN(CC(=O)Nc1ccc(Br)cc1)Cc1ccccc1	-6.81*	i	-8.0	i	i	1.55
COc1ccc(C)cc1S(=O)(=O)N1CCc2ccccc2C1	i	i	-7.0	i	i	-4.26*
CN1CCN(C(=O)c2cc(=O)c3cc(Cl)cc(Cl)c3o2)CC1	i	i	-0.4	i	i	0.75
CCOC(=O)Cn1c(=NC(=O)CSC(C)=O)sc2cc(OC)ccc21	-8.07*	i	-11.2	i	i	0.52
c1ccc(-c2ccccc2OCCCCn2ccnc2)cc1	i	i	-12.1	i	i	-4.83*
Cc1ccc(C(=O)c2coc3ccc(O)c(CN4CCN(C)CC4)c23)cc1	i	i	-13.9	i	i	-4.64*
CCc1ccc(/C=c2\s/c(=C\C(=O)C(C)(C)C)[nH]c2=O)cc1	i	i	3.8	i	i	0.73
CC(NC(=O)COC(=O)/C(=C/c1cccs1)c1cccs1)c1ccccc1 (stereo unspecified)	-6.77*	i	-9.2	i	i	-0.6
CCOC(=O)C1=C(C)N2C(=C(C#N)[C@@H]1c1ccc(C(=O)OC)cc1)SC[C@@]2(O)C(C)(C)C	i	i	-19.8	i	6*	-1.46
Cc1ccc(C(C)C)c(OCC(=O)Nc2ccc(N3CCOCC3)cc2N2CCOCC2)c1	x	i	x	x	x	x
Cc1ccc(/C=C/C2=Cc3c(sc(NC(=O)CSc4n[nH]c(N)n4)c3C#N)C(C)(C)C2)o1	i	x	-15.0	i	6*	-1.17
Cc1ccc(-c2nc(S(=O)(=O)c3ccc(C)cc3)c(N(C)C)o2)cc1	i	i	-5.3	i	i	0.24
SMILES	KCNK9 inh	KCNK3 inh	hERG protect	KCNQ1 pot	KCNQ1 block	Kir21 block
Cc1ccc2c(c1)C1CN(C)CCC1N2C(=S)NC(=O)c1ccc(Br)cc1 (stereo unspecified)	i	i	-1.6	22*	i	0.01
COc1cc(CNCCNC(=O)c2nonc2N)ccc1OCc1ccc(Cl)cc1	i	i	-22.6	i	i	-6.65*
Cc1sc(NC(=O)CSC2=NCCS2)nc1-c1ccccc1	i	i	-7.2	i	i	2.09
CCOC(=O)C1=C(C)OC(N)=C(C#N)C1c1c(C)nn(-c2ccc(C)cc2)c1Cl (stereo unspecified)	-9.75*	x	-20.1	i	i	-1.51
Cc1ccc(-n2c(SCC(N)=O)nc(O)cc2=O)cc1	i	i	-4.1	i	i	0.12
Cc1cccc(NC(=O)C(=O)NNC(=O)c2ccc(C(C)(C)C)cc2)c1	i	i	37.4*	73*	i	-0.36
Cc1ccc(C(=O)NC(=S)NNC(=O)COc2ccc([N+](=O)[O-])cc2)cc1	i	i	-7.7	8*	i	1
CC(C)(C)C(=O)/C=c1\[nH]c(=O)/c(=C\c2ccc(F)cc2)s1	-7.99*	i	-11.0	i	i	0.02
CC(C)c1cc(NC(=O)c2ccccc2)cc(C(C)C)c1O	i	i	-3.3	i	i	-2.59
CCCCN(C)CC(O)Cn1cc(/C=C/C(=O)c2ccc(C)cc2)c2ccccc21 (stereo unspecified)	i	i	-24.8	i	i	-5.21*
O=C(OCc1nnc(-c2ccc(Cl)cc2)o1)c1ccc(O)cc1	i	i	-8.0	i	i	-0.66
Cn1nc(C(F)(F)F)c2cc(C(=O)Nc3ccc(F)cc3F)sc21	-7.24*	i	-4.5	i	i	0.75
COc1cccc(NC(=S)NCCN2CCOCC2)c1	i	i	-12.4	12*	i	-1.38
Cc1cc(-c2nnc(SCC(=O)Nc3cccc(F)c3)n2N)n[nH]1	i	i	-4.3	i	i	-0.42
CC(NC(=O)c1ccc(Br)cc1)c1ccc2c(c1)CCCC2 (stereo unspecified)	i	i	7.8*	i	i	-0.01
O=c1[nH]c(SCc2ccc(F)cc2Cl)nc2ccccc12	i	i	-9.8	i	i	0.4
Cc1ccc(S(=O)(=O)N[C@H](C(=O)Oc2ccc3c(C(F)(F)F)cc(=O)oc3c2)c2ccccc2)cc1	i	i	-6.5	i	9*	-0.62
CC1CN(Cc2ccccc2)c2ccccc2NC1=S (stereo unspecified)	i	i	-8.5	i	i	-4.23*
COc1ccc(CNC(=O)c2cc(=O)c3ccccc3o2)cc1	i	i	-1.9	i	i	-0.5
CCC1(CC)NC(=O)N(CC(=O)Nc2cccc3ccccc23)C1=O	x	i	x	x	x	x
CCC(c1nnnn1Cc1ccco1)N1CCC(C(N)=O)CC1 (stereo unspecified)	i	i	-0.5	i	i	0.73
Nc1nsc2ccccc12	i	i	-21.1	i	i	-5.12*
O=c1oc2ccccc2c(Nc2ccc3ccccc3c2)c1[N+](=O)[O-]	i	i	-11.5	i	i	-1.1
